Key:
[1] = system: VEGF-induced proliferation; conditions: read-out: IC50 VEGF-induced proliferation; cited from earlier work
[2] = system: HCT-116, HePG-2, HeLa and MCF-7 cells; assay: MTT cytotoxicity summarised over the 4 cancer cell lines; format: cell-based; conditions: Homo sapiens, read-out: IC50 range of one compound over the cancer cell lines
How it was run: (§1)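 Cells were grown in medium with 10% FBS, penicillin/streptomycin, 37°C, 5% CO2, then seeded at 1.0×10^4 cells/well and held 48 h. Test compound was added at 1.56, 3.125, 6.25, 12.5, 25, 50 and 100, for 24 h. MTT (5 mg/mL stock) was added for 4 h, formazan dissolved in DMSO and A570 read. Viability was taken relative to untreated wells. IC50 came from a Boltzmann sigmoidal fit, in triplicate, mean ± SD.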

[3] = system: breast cancer (MCF-7) cell line; assay: MTT cytotoxicity, MCF-7; format: cell-based; conditions: Homo sapiens, MCF7, 24 h, read-out: IC50 MCF-7
How it was run: as §1

[4] = system: hepatocellular (HePG2) carcinoma cell line; assay: MTT cytotoxicity, HePG-2; format: cell-based; conditions: Homo sapiens, HepG2, 24 h, read-out: IC50 HePG-2
[5] = system: human cervical (Hela) carcinoma cell line; assay: MTT cytotoxicity, Hela; format: cell-based; conditions: 24 h, read-out: IC50 Hela
How it was run: as §1

[6] = system: colorectal (HCT116) carcinoma cell line; assay: MTT cytotoxicity, HCT-116; format: cell-based; conditions: Homo sapiens, HCT-116, 24 h, read-out: IC50 HCT-116
[7] = system: WI-38 normal fibroblast cells; assay: MTT cytotoxicity towards normal human cells WI-38; format: cell-based; conditions: WI-38, 24 h, read-out: IC50 WI-38
[8] = molecular target: VEGFR-2 enzyme (Homo sapiens, UniProt P35968); assay: VEGFR-2 kinase inhibitory assay; format: biochemical; conditions: for inhibition at 0.01 µM: read-out: % Inhibition 0.01 μM, VEGFR-2 enzyme, 0.01 μM; for inhibition at 0.1 µM: read-out: % Inhibition 0.1 μM, VEGFR-2 enzyme, 0.1 μM; for inhibition at 1 µM: read-out: % Inhibition 1 μM, VEGFR-2 enzyme, 1 μM; for inhibition at 10 µM: read-out: % Inhibition 10 μM, VEGFR-2 enzyme, 10 μM; for inhibition at 100 µM: read-out: % Inhibition 100 μM, VEGFR-2 enzyme, 100 μM
Sequence of VEGFR-2 enzyme (P35968 20-1356): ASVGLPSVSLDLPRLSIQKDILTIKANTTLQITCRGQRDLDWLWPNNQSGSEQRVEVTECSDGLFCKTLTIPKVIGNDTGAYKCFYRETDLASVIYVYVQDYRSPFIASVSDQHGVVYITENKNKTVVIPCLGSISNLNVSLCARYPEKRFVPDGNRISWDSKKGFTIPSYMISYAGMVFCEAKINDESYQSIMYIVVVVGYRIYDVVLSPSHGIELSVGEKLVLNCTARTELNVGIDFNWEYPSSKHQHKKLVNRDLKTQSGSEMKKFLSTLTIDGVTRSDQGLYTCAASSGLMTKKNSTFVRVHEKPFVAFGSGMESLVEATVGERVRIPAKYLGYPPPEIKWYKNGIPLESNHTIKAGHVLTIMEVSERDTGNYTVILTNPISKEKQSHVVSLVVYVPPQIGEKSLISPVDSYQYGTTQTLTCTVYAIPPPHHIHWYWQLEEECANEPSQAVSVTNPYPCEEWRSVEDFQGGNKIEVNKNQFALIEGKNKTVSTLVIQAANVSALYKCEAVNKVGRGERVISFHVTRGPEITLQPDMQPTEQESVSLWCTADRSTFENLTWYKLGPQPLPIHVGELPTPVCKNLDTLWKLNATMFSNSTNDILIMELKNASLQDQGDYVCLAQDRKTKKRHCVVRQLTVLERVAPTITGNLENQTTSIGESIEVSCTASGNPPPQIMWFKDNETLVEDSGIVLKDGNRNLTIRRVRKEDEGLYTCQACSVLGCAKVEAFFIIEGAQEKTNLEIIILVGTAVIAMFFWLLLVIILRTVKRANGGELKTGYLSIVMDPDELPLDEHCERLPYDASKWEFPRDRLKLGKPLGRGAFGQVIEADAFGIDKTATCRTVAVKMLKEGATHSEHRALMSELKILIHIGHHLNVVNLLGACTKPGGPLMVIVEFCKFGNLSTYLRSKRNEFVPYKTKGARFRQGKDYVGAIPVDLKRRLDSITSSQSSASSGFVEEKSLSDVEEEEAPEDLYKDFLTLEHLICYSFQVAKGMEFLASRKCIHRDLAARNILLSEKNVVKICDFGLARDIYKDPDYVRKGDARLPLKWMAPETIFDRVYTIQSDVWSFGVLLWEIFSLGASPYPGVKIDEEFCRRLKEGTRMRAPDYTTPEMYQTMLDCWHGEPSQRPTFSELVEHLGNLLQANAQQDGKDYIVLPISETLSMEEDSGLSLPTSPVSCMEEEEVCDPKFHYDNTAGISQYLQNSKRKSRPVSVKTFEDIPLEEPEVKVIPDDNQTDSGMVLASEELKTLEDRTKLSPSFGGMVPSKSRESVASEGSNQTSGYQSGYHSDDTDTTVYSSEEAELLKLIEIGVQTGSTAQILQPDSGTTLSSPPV

[9] = system: MCF-7 cells; assay: Annexin V-FITC/PI apoptosis assay; format: cell-based, human; conditions: MCF-7, 24 hours of incubation
How it was run: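 MCF-7 cells were treated with test compound for 24 h, with DMSO as control. 1–5×10^5 cells were pelleted by centrifugation and resuspended in binding buffer. They were stained with Annexin V-FITC and PI for 5 min at room temperature in the dark, then analysed by flow cytometry. Quadrants: Q1 necrotic, Q2 late apoptotic, Q3 live, Q4 early apoptotic.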

[10] = system: MCF-7 cells; assay: Cell cycle analysis by PI staining and flow cytometry; format: cell-based, human; conditions: MCF-7, 24 h at IC50 of the compound
[11] = system: prostate cancer PC3 cell line; conditions: read-out: IC50 PC3 cell line; cited from earlier work
[12] = system: VEGFR-2; conditions: read-out: IC50 VEGFR-2; reference medicine pazopanib; cited from earlier work

SMILES | IC50 [2] | IC50 [3] | IC50 [4] | IC50 [5] | IC50 [6] | IC50 [7] | other results
COc1cc2c(Oc3ccc4[nH]c(C)cc4c3F)ncnc2cc1OCCCN1CCCC1 [Cediranib] | – | – | – | – | – | – | IC50 [1]: < 0.001 µM
COc1ccc(NC(=O)NCCSc2nc3ccccc3c(=O)n2-c2ccccc2)cc1 [Compound 5a, 1-(4-Methoxyphenyl)-3-(2-((4-Oxo-3-Phenyl-3,4-Dihydroquinazolin-2-Yl)thio)ethyl)urea] | 62.7 to 83.4 µM | 79.5 ± 3.9 µM | 81.3 ± 4.3 µM | 83.4 ± 4.4 µM | 62.7 ± 3.6 µM | 29.4 ± 2.1 µM | –
O=C(NCCSc1nc2ccccc2c(=O)n1-c1ccccc1)Nc1ccc(Cl)cc1 [Compound 5b, 1-(4-Chlorophenyl)-3-(2-((4-Oxo-3-Phenyl-3,4-Dihydroquinazolin-2-Yl)thio)ethyl)urea] | 77.3 to 100 µM | 92.2 ± 4.7 µM | 88.5 ± 4.8 µM | > 100 µM | 77.3 ± 4.2 µM | 64.3 ± 3.7 µM | –
O=C(NCCSc1nc2ccccc2c(=O)n1-c1ccccc1)Nc1ccc(Br)cc1 [Compound 5c, 1-(4-Bromophenyl)-3-(2-((4-Oxo-3-Phenyl-3,4-Dihydroquinazolin-2-Yl)thio)ethyl)urea] | 48.2 to 67.7 µM | 55.1 ± 3.2 µM | 57.8 ± 3.6 µM | 67.7 ± 3.9 µM | 48.2 ± 3 µM | > 100 µM | –
O=C(NCCSc1nc2ccccc2c(=O)n1-c1ccccc1)Nc1ccc(C(F)(F)F)cc1 [Compound 5d, 1-(2-((4-Oxo-3-Phenyl-3,4-Dihydroquinazolin-2-Yl)thio)ethyl)-3-(4-(Trifluoromethyl)phenyl)urea] | 2.39 to 8.94 µM | 4.81 ± 0.2 µM | 2.39 ± 0.1 µM | 8.94 ± 0.7 µM | 6.09 ± 2.2 µM | 36.3 ± 2.4 µM | IC50 [8]: 0.274 µM; inhibition at 0.01 µM [8]: 25.5%; inhibition at 0.1 µM [8]: 38.9%; inhibition at 1 µM [8]: 60.4%; inhibition at 10 µM [8]: 83.5%; inhibition at 100 µM [8]: 91%
O=C(NCCSc1nc2ccccc2c(=O)n1-c1ccccc1)NCc1ccccc1 [Compound 5e, 1-Benzyl-3-(2-((4-Oxo-3-Phenyl-3,4-Dihydroquinazolin-2-Yl)thio)ethyl)urea] | – | 72.8 ± 3.6 µM | 65.7 ± 3.8 µM | 75.3 ± 4.2 µM | 54.9 ± 3.3 µM | > 100 µM | –
COc1ccc(CNC(=O)NCCSc2nc3ccccc3c(=O)n2-c2ccccc2)cc1 [Compound 5f, 1-(4-Methoxybenzyl)-3-(2-((4-Oxo-3-Phenyl-3,4-Dihydroquinazolin-2-Yl)thio)ethyl)urea] | 14.8 to 34.2 µM | 18.7 ± 1.5 µM | 34.2 ± 2.4 µM | 31.5 ± 2.3 µM | 14.8 ± 1.3 µM | 91.4 ± 5.1 µM | –
O=C(NCCSc1nc2ccccc2c(=O)n1-c1ccccc1)NCc1ccc(Cl)cc1 [Compound 5g, 1-(4-Chlorobenzyl)-3-(2-((4-Oxo-3-Phenyl-3,4-Dihydroquinazolin-2-Yl)thio)ethyl)urea] | 35.3 to 53.7 µM | 39.6 ± 2.6 µM | 47.2 ± 3.1 µM | 53.7 ± 3.1 µM | 35.3 ± 2.6 µM | 86 ± 4.8 µM | –
O=C(NCCSc1nc2ccccc2c(=O)n1-c1ccccc1)NCCc1ccccc1 [Compound 5h, 1-(2-((4-Oxo-3-Phenyl-3,4-Dihydroquinazolin-2-Yl)thio)ethyl)-3-Phenethylurea] | – | 13.9 ± 1.1 µM | 6.74 ± 0.5 µM | 11.6 ± 0.9 µM | 5.89 ± 0.3 µM | 41.1 ± 2.6 µM | IC50 [8]: 0.215 µM; % Inhibition 1 μM ([8]; VEGFR-2 enzyme, 1 μM): 65.78%; % Inhibition 100 μM ([8]; VEGFR-2 enzyme, 100 μM): 93.07%; inhibition at 0.01 µM [8]: 25.3%; inhibition at 0.1 µM [8]: 40.1%; inhibition at 10 µM [8]: 86.1%
O=C(NCCSc1nc2ccccc2c(=O)n1-c1ccccc1)NCCc1ccc(Cl)cc1 [Compound 5i, 1-(4-Chlorophenethyl)-3-(2-((4-Oxo-3-Phenyl-3,4-Dihydroquinazolin-2-Yl)thio)ethyl)urea] | 39.1 to 58.3 µM | 43.1 ± 2.8 µM | 49.8 ± 3.2 µM | 58.3 ± 3.3 µM | 39.1 ± 2.7 µM | > 100 µM | –
COc1ccc(NC(=O)NCCSc2nc3cc(Cl)ccc3c(=O)n2-c2ccccc2)cc1 [Compound 5j, 1-(2-((7-Chloro-4-Oxo-3-Phenyl-3,4-Dihydroquinazolin-2-Yl)thio)ethyl)-3-(4-Methoxyphenyl)urea] | 9.51 to 16 µM | 16 ± 1.3 µM | 12.3 ± 1 µM | 19.1 ± 1.4 µM | 9.51 ± 0.9 µM | 38.5 ± 2.5 µM | –
O=C(NCCSc1nc2cc(Cl)ccc2c(=O)n1-c1ccccc1)Nc1ccc(Cl)cc1 [Compound 5k, 1-(2-((7-Chloro-4-Oxo-3-Phenyl-3,4-Dihydroquinazolin-2-Yl)thio)ethyl)-3-(4-Chlorophenyl)urea] | 23.4 to 40.9 µM | 32.9 ± 2.3 µM | 40.9 ± 2.6 µM | 38 ± 2.5 µM | 23.4 ± 2.1 µM | > 100 µM | –
O=C(NCCSc1nc2cc(Cl)ccc2c(=O)n1-c1ccccc1)Nc1ccc(Br)cc1 [Compound 5l, 1-(4-Bromophenyl)-3-(2-((7-Chloro-4-Oxo-3-Phenyl-3,4-Dihydroquinazolin-2-Yl)thio)ethyl)urea] | 28.6 to 49.4 µM | 37.2 ± 2.5 µM | 44.7 ± 2.9 µM | 49.4 ± 2.9 µM | 28.6 ± 2.3 µM | > 100 µM | –
O=C(NCCSc1nc2cc(Cl)ccc2c(=O)n1-c1ccccc1)Nc1ccc(C(F)(F)F)cc1 [Compound 5m, 1-(2-((7-Chloro-4-Oxo-3-Phenyl-3,4-Dihydroquinazolin-2-Yl)thio)ethyl)-3-(4-(Trifluoromethyl)phenyl)urea] | 18.1 to 30.7 µM | 21.4 ± 1.8 µM | 30.7 ± 2.2 µM | 27.9 ± 2.1 µM | 18.1 ± 1.5 µM | 76.3 ± 4.3 µM | –
O=C(NCCSc1nc2cc(Cl)ccc2c(=O)n1-c1ccccc1)NCc1ccccc1 [Compound 5n, 1-Benzyl-3-(2-((7-Chloro-4-Oxo-3-Phenyl-3,4-Dihydroquinazolin-2-Yl)thio)ethyl)urea] | – | 48.7 ± 3 µM | 52.4 ± 3.4 µM | 61.5 ± 3.7 µM | 44.2 ± 2.8 µM | 73.6 ± 3.9 µM | –
COc1ccc(CNC(=O)NCCSc2nc3cc(Cl)ccc3c(=O)n2-c2ccccc2)cc1 [Compound 5o, 1-(2-((7-Chloro-4-Oxo-3-Phenyl-3,4-Dihydroquinazolin-2-Yl)thio)ethyl)-3-(4-Methoxybenzyl)urea] | 69.3 to 90.2 µM | 86.5 ± 4.2 µM | 84.3 ± 4.6 µM | 90.2 ± 4.8 µM | 69.3 ± 3.9 µM | 35.9 ± 2.3 µM | –
O=C(NCCSc1nc2cc(Cl)ccc2c(=O)n1-c1ccccc1)NCc1ccc(Cl)cc1 [Compound 5p, 1-(2-((7-Chloro-4-Oxo-3-Phenyl-3,4-Dihydroquinazolin-2-Yl)thio)ethyl)-3-(4-Chlorobenzyl)urea] | 7.99 to 14.3 µM | 7.99 ± 0.5 µM | 9.72 ± 0.7 µM | 14.3 ± 1.2 µM | 8.32 ± 0.7 µM | 56.9 ± 3.3 µM | IC50 [8]: 0.117 µM; inhibition at 0.01 µM [8]: 31.4%; inhibition at 0.1 µM [8]: 44.4%; inhibition at 1 µM [8]: 70.5%; inhibition at 10 µM [8]: 88.3%; inhibition at 100 µM [8]: 93.5%; necrosis (Q1) [9]: 4.23%; late apoptosis (Q2) ([9]; control 0.27%): 12.51%; early apoptosis (Q4) ([9]; control 0.61%): 26.11%; total apoptosis ([9]; control 2.29%): 42.85%; Cell Cycle Distribution (%) G2-M ([10]; DMSO control 16.75): 7.82%; Cell Cycle Distribution (%) S ([10]; DMSO control 29.16): 35.02%; Cell Cycle Distribution (%) G0-G1 ([10]; DMSO control 54.09): 57.16%
O=C(NCCSc1nc2cc(Cl)ccc2c(=O)n1-c1ccccc1)NCCc1ccccc1 [Compound 5q, 1-(2-((7-Chloro-4-Oxo-3-Phenyl-3,4-Dihydroquinazolin-2-Yl)thio)ethyl)-3-Phenethylurea] | – | 24.6 ± 2 µM | 41.6 ± 2.8 µM | 45.2 ± 2.7 µM | 32.5 ± 2.5 µM | 53 ± 3.1 µM | –
O=C(NCCSc1nc2cc(Cl)ccc2c(=O)n1-c1ccccc1)NCCc1ccc(Cl)cc1 [Compound 5r, 1-(2-((7-Chloro-4-Oxo-3-Phenyl-3,4-Dihydroquinazolin-2-Yl)thio)ethyl)-3-(4-Chlorophenethyl)urea] | 10.7 to 22.4 µM | 10.7 ± 0.9 µM | 17.7 ± 1.4 µM | 22.4 ± 1.7 µM | 13.2 ± 1.1 µM | 74.2 ± 4.1 µM | –
CNC(=O)c1cc(Oc2ccc(NC(=O)Nc3ccc(Cl)c(C(F)(F)F)c3)cc2)ccn1 [SOR, Sorafenib, reference compound] | – | 4.17 ± 0.2 µM | – | – | – | – | IC50 [11]: 17.3 µM
